Source: PubChem (several laboratories)
PMI act satM6P = human PMI activators, high substrate, primary screen, biochemical, fluorescence intensity, near-saturating mannose 6-phosphate. coupled PMI enzyme assay, resazurin fluorescence, 20 min; active compounds read high; 1 = untreated enzyme, 0 = substrate-free blank. 0.34% of 190,000 active. activation factor at 20 µM. Mannose-6-phosphate isomerase (Homo sapiens), P34949;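 active = activation factor of 2 or more at 20 µM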
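Material: human phosphomannose isomerase with PGI, G6PDH, diaphorase coupling enzymes; amount: PMI at 15 ng/mL final; also added: Mannose-6-phosphate 1.0 mM (near-saturating) plus 0.22 mM NADP+; incubation: enzyme reaction with compound 20 min at room temperature; signal: resorufin fluorescence (Ex 544/Em 590 nm) from resazurin via diaphorase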
WT yeast gro inh = growth inhibition of WT strain, primary screen, mitochondrial fusion inhibitor project, WT and mutant strains, chemical genetic; mitochondrial fusion phenotypic screen; inhibition, % at 10 µM; AID 1362, 2008; 2.1% of 190,000 active; in the data active = inhibition above about 58%; tested in S. cerevisiae
m-calpain inh = inhibitors of pig calpain II, primary screen, biochemical, fluorogenic peptide substrate, 1536-well; purified calpain II, 30 min; 0.37% of 220,000 active; inhibition, % at 16 µM;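 active = inhibition above about 50%, limit read from the data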
PMI act = activators of human PMI, primary screen, biochemical, fluorescence intensity, near-Km mannose 6-phosphate | purified human PMI, coupled resazurin fluorescence, 20 min; active compounds read high; 1 = vehicle control, 0 substrate-free wells | activation factor at 20 µM | 0.005% of 190,000 active;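 active = activation factor of 2 or more at 20 µM, relative to plate controls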
Lmaj promast = Leishmania major promastigote growth inhibition, primary screen; 9% of 200,000 active; inhibition, % at 10 µM; Leishmania major promastigotes, resazurin fluorescence viability; AID 1063, 2008; in the data active = inhibition above about 50%;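 also: promastigotes grown with compound for 44 hours at 28 °C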
Rad51 HR inh = human RAD51 strand exchange inhibitors, primary screen, biochemical, fluorescence. 0.085% of 200,000 active. inhibition, % at 10 µM. AID 1385, 2008. hRad51 DNA strand exchange, fluorescence dequenching;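 active = inhibition above 40% at the single screening dose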;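 also: 0% = DMSO control wells and 100% = blanks with heterologous ssDNA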
Target sequence (Q06609 whole entry, looked up): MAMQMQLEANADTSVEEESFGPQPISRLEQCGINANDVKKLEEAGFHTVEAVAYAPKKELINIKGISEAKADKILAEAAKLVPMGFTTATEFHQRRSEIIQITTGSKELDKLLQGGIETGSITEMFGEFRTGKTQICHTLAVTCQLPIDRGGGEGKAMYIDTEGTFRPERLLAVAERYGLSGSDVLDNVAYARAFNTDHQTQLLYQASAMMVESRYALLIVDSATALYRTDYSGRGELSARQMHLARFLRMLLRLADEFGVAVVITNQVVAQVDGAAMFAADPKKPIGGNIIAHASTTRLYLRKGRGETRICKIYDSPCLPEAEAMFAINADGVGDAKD
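System: human Rad51 nucleoprotein filaments preassembled on unlabelled ssDNA. Reagent: labelled 47-mer dsDNA for strand exchange. Schedule: 30-min compound preincubation and 15-min exchange, both room temperature. Measured by: FRET fluorescence dequenching, excitation 485 nm, emission 520 nm. Read-out: Fluorescence-based percent inhibition, control- and blank-normalised. Benchmarks: plate controls and plate blanks.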
L major 1uM = Leishmania major promastigote growth inhibition, confirmation, 1 µM repeat of primary hits | shares compounds with Lmaj promast | L. major promastigote growth, resazurin fluorescence, 48 h | inhibition, % at 1 µM | 13% of 1,100 active;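 active = inhibition above about 50% in both repeat tests, limit read from the data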
* marks the source's active call; other numbers are inactive results. This is a sample that favours compounds with a hit; in the whole collection about 9.8% have one here.

COC1=C(N)C(=O)c2nc(-c3nc(C(=O)O)c(C)c(-c4ccc(OC)c(OC)c4O)c3N)ccc2C1=O was read as PMI act satM6P 0.4, WT yeast gro inh -25.3, m-calpain inh 2.9, PMI act 0.4, Lmaj promast 64.9*, Rad51 HR inh -1.3 and L major 1uM 19.2.
For COc1ccc(-c2c[n+](CC(=O)c3ccccc3)c3n2CCCCC3)cc1 the results were m-calpain inh -13.4.
Screening Cc1cc(C)c2cc(C=O)c(Cl)nc2c1 returned PMI act satM6P 0.1, WT yeast gro inh 5.2, m-calpain inh 11.9, PMI act 0.1, Lmaj promast 57.7*, Rad51 HR inh -9.2 and L major 1uM -6.9.
Screening CC1=Nc2cccc3cccc(c23)N1C returned PMI act satM6P 0.5, WT yeast gro inh -6.3, m-calpain inh 14.9, PMI act 0.7, Lmaj promast 84.5*, Rad51 HR inh 15.5 and L major 1uM -17.8.
For CCCCNC(=O)[C@@H]1CC=C[C@@H]2CCN(C3CC3)C(=O)[C@@H]21 the results were Rad51 HR inh 0.0.
`COC(=O)C1=C(C)N(c2ccc(Cl)cc2)/C(=C/c2cccs2)C1=O` gave PMI act satM6P 1, WT yeast gro inh 15.0, m-calpain inh 27.1, PMI act 1.1, Lmaj promast 36.2 and Rad51 HR inh -4.4.
`CC(=O)Oc1cc2c(cc1Cl)C1(CC(c3ccccc3Cl)O2)CC(C)(C)NC(=S)N1` (stereo not drawn) gave PMI act satM6P 0.9, WT yeast gro inh 62.9*, m-calpain inh -173.5, PMI act 0.9, Lmaj promast 97.8*, Rad51 HR inh 4.0 and L major 1uM -15.1.
O=[N+]([O-])c1ccccc1Oc1ccc(C(F)(F)F)cn1 was read as PMI act satM6P 1, WT yeast gro inh 2.1, m-calpain inh -22.1, PMI act 1, Lmaj promast 3.2 and Rad51 HR inh 4.8.
Screening Cc1ccc2c(c1)c(=O)c1c3n2CCN(C(=O)CCl)C3CC1 (stereo not drawn) returned PMI act satM6P 1.8, WT yeast gro inh 5.3, m-calpain inh -16.6, PMI act 1.4, Lmaj promast 100.4*, Rad51 HR inh 1.2 and L major 1uM 57.4*.
Screening COc1ccccc1Cn1c(=O)c2ccccc2n2c(SCc3csc(C)n3)nnc12 returned PMI act satM6P 1, WT yeast gro inh 16.6, m-calpain inh -5.6, PMI act 1, Lmaj promast 5.4 and Rad51 HR inh 13.6.
For c1ccc2c(c1)nc(N1CCOCC1)c1c3ccccc3[nH]c21 the results were PMI act satM6P 1.1, WT yeast gro inh -13.9, m-calpain inh -17.1, PMI act 1.2, Lmaj promast 52.6*, Rad51 HR inh -3.7 and L major 1uM 11.3.
CCN1C(=O)C(CC(=O)Nc2ccc(OC)cc2)N(CCN2CCOCC2)C1=S (stereo not drawn) was read as m-calpain inh -3.9 and Rad51 HR inh 15.7.
For Cn1ccnc1Sc1nnnn1-c1ccccc1 the results were PMI act satM6P 0.9, WT yeast gro inh -5.4, m-calpain inh 6.8, PMI act 0.9, Lmaj promast -6.5 and Rad51 HR inh -4.3.
CCOc1ccc2nc(CN3CCN(Cc4ccsc4)C(CCO)C3)ccc2c1 (stereo not drawn) was read as PMI act satM6P 0.9, WT yeast gro inh 7.8, m-calpain inh -33.9, PMI act 1, Lmaj promast 21.2 and Rad51 HR inh 4.8.
Cn1c(=O)c2nc(-c3ccccc3)oc2c2ccccc21 was read as PMI act satM6P 1, WT yeast gro inh 11.7, m-calpain inh -304.0, PMI act 0.9, Lmaj promast 91.8*, Rad51 HR inh 4.1 and L major 1uM 72.3*.
For CN(C)CCCC(C)(O)C(Cc1ccccc1)c1ccccc1 (stereo not drawn) the results were PMI act satM6P 1.1, WT yeast gro inh -2.1, m-calpain inh -4.2, PMI act 1.2, Lmaj promast 85.8*, Rad51 HR inh 0.3 and L major 1uM -11.9.
For CCN(CC)CCn1c2ccccc2c2cnc(N)c(C#N)c21 the results were PMI act satM6P 0.8, WT yeast gro inh 7.5, m-calpain inh -291.3, PMI act 0.9, Lmaj promast 100.3*, Rad51 HR inh 12.2 and L major 1uM 3.0.
`CCOc1ccc(N=c2cc(-c3ccc(OC)cc3)oc3ccccc23)cc1` gave PMI act satM6P 1, WT yeast gro inh 73.0, m-calpain inh 37.0, PMI act 0.9, Lmaj promast 29.7 and Rad51 HR inh -4.5.
CCN(c1ccccc1)S(=O)(=O)c1ccc(Cl)c(NC(=O)CSc2nncs2)c1 was read as PMI act satM6P 1, WT yeast gro inh 8.4, m-calpain inh 21.2, PMI act 0.9, Lmaj promast 19.5 and Rad51 HR inh -5.0.
Screening COc1cccc(/C=N/n2c(SC)nnc2-c2ccccc2)c1OC returned PMI act satM6P 1, WT yeast gro inh 10.6, m-calpain inh -322.8, PMI act 1.2, Lmaj promast 84.4*, Rad51 HR inh -2.8 and L major 1uM 22.3.
Screening CC(C)(C)NCCOCCOc1ccccc1-c1ccccc1 returned PMI act satM6P 1.1, WT yeast gro inh -6.9, m-calpain inh -3.9, PMI act 0.9, Lmaj promast 35.4 and Rad51 HR inh -5.4.
`COc1ccccc1NC(=O)CCC(=O)OCc1cccc([N+](=O)[O-])c1` gave PMI act satM6P 1.1, WT yeast gro inh -11.5, m-calpain inh -20.1, PMI act 1.1, Lmaj promast -5.4 and Rad51 HR inh -3.4.
Fc1ccc(NC(=S)Nc2cccc3cnccc23)cc1 was read as PMI act satM6P 1.1, WT yeast gro inh 49.7, m-calpain inh -5.8, PMI act 0.9, Lmaj promast 7.5 and Rad51 HR inh -1.0.
Screening CCOC(=O)C(=NCCCN(C)C)NNc1cc(C(F)(F)F)ccc1Cl returned PMI act satM6P 0.9, WT yeast gro inh 17.8, m-calpain inh -15.2, PMI act 1.2, Lmaj promast 13.8 and Rad51 HR inh 10.5.
Screening CC12CCCCN1CCCc1c2[nH]c2ccccc12 (stereo not drawn) returned PMI act satM6P 1, WT yeast gro inh -2.9, m-calpain inh 14.9, PMI act 1.1, Lmaj promast 64.4*, Rad51 HR inh 2.9 and L major 1uM -2.4.
